{"data": "Experimental data of several laboratories", "note": "Lines come from different studies, so protocols differ."}
{"Compound": "COc1cc(C(=O)NC2CCN(C)CC2)c(F)cc1Nc1ncc(C(F)(F)F)c(Oc2cccc3c2C(=O)N(C)C3)n1", "system": "human, plasma", "conditions": "oral, 200 mg, multiple doses, once daily, steady state, patients", "measurement": "Cmax", "result": "2580 nM"}
{"Compound": "C=CC(=O)N1CC2CC(n3nc(-c4ccc(C(=O)Nc5ccccn5)cc4)c4c(N)ncnc43)CC2C1 (stereo not drawn)", "system": "SCID mouse, plasma", "conditions": "oral, 1 mg/kg", "measurement": "Tmax", "result": "15 min"}
{"Compound": "CO[C@H]1CC[C@H](N2C(=O)CNc3ncc(-c4ccc(C(C)(C)O)nc4)nc32)CC1", "system": "human, plasma", "conditions": "oral, 15 mg, multiple doses, patients", "measurement": "Cmax", "result": "92 ng/mL"}
{"Compound": "CC(C)n1cc(C#N)c2cc(-n3cc(C(=O)O)cn3)ccc21", "system": "human, plasma", "conditions": "oral, 10 mg, single dose, fasted, healthy volunteers", "measurement": "Cmax", "result": "313 ng/mL"}
{"Compound": "CC(C)(C)c1ccc(O)c(CN(Cc2cc(C(C)(C)C)ccc2O)C2CCC(NC(N)=O)CC2)c1 (stereo not drawn)", "system": "male C57BL/6 mouse, plasma", "conditions": "intraperitoneal, 10 mg/kg, single dose", "measurement": "Tmax", "result": "15 min"}
{"Compound": "Cn1cc(-c2ccc(S(=O)(=O)[C@@H]3C[C@@H](C(=O)NC4(C#N)CC4)N(C(=O)C4(C(F)(F)F)CC4)C3)c(C(F)(F)F)c2)cn1", "system": "human, plasma", "conditions": "oral, 600 mg, single dose, fasted, healthy volunteers", "measurement": "Cmax", "result": "1300 ng/mL"}
{"Compound": "CC(C)(O)c1cn(-c2ccc(-c3cccc(S(C)(=O)=O)c3)cc2)c(C(C)(C)c2ccccc2Cl)n1", "system": "male cynomolgus monkey, plasma", "conditions": "intravenous, 1 mg/kg, single dose", "measurement": "Vd", "result": "1.3 L/kg"}
{"Compound": "CN1CCC[C@H](CN2c3ccccc3Sc3ccccc32)C1.Cl", "system": "mouse, plasma", "conditions": "intraperitoneal, 32 mg/kg, single dose", "measurement": "Tmax", "result": "60 min"}
{"Compound": "C[C@H]1O[C@@H](O[C@H]2[C@@H](O)C[C@H](O[C@H]3[C@@H](O)C[C@H](O[C@H]4CC[C@@]5(C)[C@H](CC[C@@H]6[C@@H]5C[C@@H](O)[C@]5(C)[C@@H](C7=CC(=O)OC7)CC[C@]65O)C4)O[C@@H]3C)O[C@@H]2C)C[C@H](O)[C@@H]1O", "system": "Caco-2", "conditions": "5 µM, 1 h", "measurement": "efflux ratio", "result": 6.6}
{"Compound": "CN1CCC(c2ccccc2CC(C)(C)Nc2nc(N3CCOCC3)nc(-n3c(C(F)F)nc4ccccc43)n2)CC1", "system": "cynomolgus monkey, plasma", "conditions": "intravenous, 2 mg/kg, single dose", "measurement": "Vd", "result": "8 L/kg"}
{"Compound": "CCc1nc2c(C)cc(N3CCN(CC(=O)N4CC(O)C4)CC3)cn2c1N(C)c1nc(-c2ccc(F)cc2)c(C#N)s1", "system": "human, plasma", "conditions": "oral, 1500 mg, single dose, fed, healthy volunteers", "measurement": "Cmax", "result": "19000 ng/mL"}
{"Compound": "CC(C)(O)c1cn(-c2ccc(-c3cc(F)c(CO)c(S(C)(=O)=O)c3)cc2F)c(C(C)(C)c2c(Cl)cccc2Cl)n1", "system": "male cynomolgus monkey, plasma", "conditions": "oral, 3 mg/kg, single dose", "measurement": "bioavailability", "result": "42%"}
